# Test results from paper PMC9473745 (Cell chemical biology, 2021).
# “Also recorded” adds a separate entry of the source. Read-outs that look alike come from different tables or passages of the source.
# What was measured:
# USP7 catalytic domain = USP7 catalytic domain (Homo sapiens, UniProt Q93009); assay: Ubiquitin rhodamine 110 kinetic assay, USP7 catalytic domain; type: biochemical
# In short: (§1)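 Human DUB constructs, each N-terminally 6xHis-tagged and expressed in E. coli BL21(DE3): USP7 full length (AA 1–1102), USP7 catalytic domain (AA 208–560), USP8 catalytic domain (AA 743–1110) and USP30 catalytic domain (AA 65–517). Ub-Rho110 was then added and fluorescence (ex 485/em 535 nm) read each minute over 30 min. Initial rates were normalized to no-compound wells and fitted (variable slope) for IC50; each run at least twice, SEM.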
# full-length USP7 = assay: Kinetic Ub-Rho assay, full-length USP7; type: biochemical, human; settings: dose-response
# In short: as §1
# USP8 [1] = assay: Ub-Rho endpoint screen of spiro indolinone expansion set, USP8; type: biochemical, human; settings: 8-point dose-response in triplicate
# In short: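 Enzyme and test compound were incubated 10 min; DMSO wells served as control. Ub-Rho110 was then added and the reaction run 30 min–3 h at room temperature depending on DUB. Stopped with assay buffer plus 0.2% TFA and read at ex 485/em 535 nm.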
# USP7 = assay: Ub-Rho endpoint screen of spiro indolinone expansion set, USP7; type: biochemical, human; settings: 8-point dose-response in triplicate
# In short: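 Enzyme and acoustically dispensed test compound were incubated 1 h; DMSO-only wells served as neutral control. Ub-Rho110 was then added and the reaction run 10 min at room temperature without a quench. Fluorescence was read at ex 485/em 535 nm.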
# USP28 catalytic domain = biological target: T1, USP28 catalytic domain (Homo sapiens, UniProt Q96RU2); assay: Ubiquitin rhodamine 110 kinetic assay, USP28; type: biochemical; settings: for potency relative to AZ1: USP28 IC50 compared with AZ1
# T1 sequence (Q96RU2 149-703): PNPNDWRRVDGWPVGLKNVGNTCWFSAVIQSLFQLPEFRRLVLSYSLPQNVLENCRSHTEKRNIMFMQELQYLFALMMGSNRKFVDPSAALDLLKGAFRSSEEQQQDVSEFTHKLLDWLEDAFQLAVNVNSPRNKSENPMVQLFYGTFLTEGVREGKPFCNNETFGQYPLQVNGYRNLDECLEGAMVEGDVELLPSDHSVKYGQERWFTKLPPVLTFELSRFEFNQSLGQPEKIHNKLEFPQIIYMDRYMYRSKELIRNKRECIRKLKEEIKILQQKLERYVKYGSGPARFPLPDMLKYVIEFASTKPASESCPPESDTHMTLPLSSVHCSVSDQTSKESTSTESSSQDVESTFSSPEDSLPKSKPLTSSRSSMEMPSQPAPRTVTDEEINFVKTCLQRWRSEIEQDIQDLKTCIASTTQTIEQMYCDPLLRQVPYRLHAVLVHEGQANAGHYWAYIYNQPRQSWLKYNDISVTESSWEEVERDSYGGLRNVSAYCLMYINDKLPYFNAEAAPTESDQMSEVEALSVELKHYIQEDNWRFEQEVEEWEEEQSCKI
# USP28 in HEK293T lysates = assay: Quantitative activity-based protein profiling; type: binding, human; settings: HEK293T lysate, 250 μM compound, Ub-PA/Ub-VME probes
# In short: (§2)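 HEK293T cells were lysed in NP-40/glycerol/TCEP buffer with protease and phosphatase inhibitors, and lysate was diluted to 10 mg/mL. Lysate was incubated with 250 μM test compound or DMSO for 30 min at room temperature, with a selective USP7 inhibitor as positive control. Biotin-Ub-PA and biotin-Ub-VME (1 μM each) were added for 15 min. Labelled proteins were captured on streptavidin, trypsin-digested on bead and TMT-labelled. Quantified by multidimensional LC-MS using reporter-ion protein-level values.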
# [2] = test system: USP28 in HEK293T cellular lysate; assay: Competitive ABPP with western blot readout for USP28; type: binding, human; settings: 1 hour pre-treatment, dose-response
# In short: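 Lysate was pre-incubated with compound or DMSO for 1 h at RT. It was then labeled with 1:1 Ub-PA/Ub-VME (2 μM final) for 30 min at RT with shaking. Samples were denatured at 95°C, run on SDS-PAGE, and immunoblotted with anti-USP28 rabbit monoclonal.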
# USP30 catalytic domain = biological target: T2, USP30 catalytic domain (Homo sapiens, UniProt Q70CQ3); assay: Ubiquitin rhodamine 110 kinetic assay, USP30; type: biochemical
# T2 sequence (Q70CQ3 65-517): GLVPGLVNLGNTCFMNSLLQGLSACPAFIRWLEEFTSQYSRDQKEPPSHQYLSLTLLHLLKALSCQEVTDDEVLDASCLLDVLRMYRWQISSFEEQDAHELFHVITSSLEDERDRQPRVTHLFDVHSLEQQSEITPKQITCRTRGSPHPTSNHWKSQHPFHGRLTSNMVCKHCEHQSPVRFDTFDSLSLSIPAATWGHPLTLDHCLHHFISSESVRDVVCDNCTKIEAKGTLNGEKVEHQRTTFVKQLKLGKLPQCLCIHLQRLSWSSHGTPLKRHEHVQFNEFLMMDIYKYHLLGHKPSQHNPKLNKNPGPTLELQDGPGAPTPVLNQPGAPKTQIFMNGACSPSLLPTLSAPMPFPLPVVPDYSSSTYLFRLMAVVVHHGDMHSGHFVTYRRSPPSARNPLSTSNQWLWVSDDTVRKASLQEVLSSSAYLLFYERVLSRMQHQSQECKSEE
# In short: as §1
# [3] = test system: native USP25 in HEK293T lysates; assay: Quantitative activity-based protein profiling; type: binding, human; settings: HEK293T lysate, 250 μM compound, Ub-PA/Ub-VME probes
# In short: as §2
# [4] = test system: other DUBs detected in cell lysate; assay: Quantitative activity-based protein profiling; type: binding, human; settings: HEK293T lysate, 250 μM compound, Ub-PA/Ub-VME probes
# In short: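 Aliquots were treated with 250 μM compound or DMSO for 30 min at RT, then processed to peptides. Peptides were TFA-acidified, C18-desalted, and TMT-labeled for 1 h at RT. Peptides were mapped to unique genes, and reporter ions were aggregated into protein-level values.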
# USP8 [5] = assay: Ubiquitin-AMC kinetic assay, USP8; type: biochemical, human; settings: dose-response
# In short: (§3)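 Same kinetic protocol as the Ub-Rho110 assay, with Ub-AMC as substrate. His-tagged catalytic domains were used: USP8 (AA 743–1110) and USP10 (AA 376–798). Read at ex 345/em 445 nm each minute over 30 min. IC50 came from initial rates normalized to no-compound wells and was compared with the Ub-Rho110 value.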
# USP8 catalytic domain = biological target: T3, USP8 catalytic domain (Homo sapiens, UniProt P40818); assay: Ubiquitin rhodamine 110 kinetic assay, USP8; type: biochemical; settings: kinetic Ub-Rho assay
# T3 sequence (P40818 743-1110): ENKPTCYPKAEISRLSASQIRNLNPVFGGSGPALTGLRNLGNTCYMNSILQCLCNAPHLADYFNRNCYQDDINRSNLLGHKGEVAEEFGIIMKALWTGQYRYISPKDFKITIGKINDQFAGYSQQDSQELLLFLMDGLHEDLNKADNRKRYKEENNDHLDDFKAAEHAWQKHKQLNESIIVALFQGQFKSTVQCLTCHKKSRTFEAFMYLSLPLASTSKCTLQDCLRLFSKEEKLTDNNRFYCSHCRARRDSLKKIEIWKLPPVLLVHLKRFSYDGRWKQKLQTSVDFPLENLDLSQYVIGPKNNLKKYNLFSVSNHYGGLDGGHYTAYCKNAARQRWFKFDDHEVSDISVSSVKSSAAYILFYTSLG
# In short: as §1
# USP10 = assay: Ubiquitin-AMC kinetic assay, USP10; type: biochemical, human; settings: dose-response
# In short: as §3
# USP10 catalytic domain = USP10 catalytic domain (Homo sapiens, UniProt Q14694); assay: Ubiquitin rhodamine 110 kinetic assay, USP10; type: biochemical; settings: read-out: IC50 ± SEM, kinetic Ub-Rho assay, 12-point dose-response, mean ± SEM (n)
# In short: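 Enzyme was the human USP10 catalytic domain (aa 376–798), N-6xHis, E. coli-expressed, purified by Ni-NTA and Superdex 200. Fluorescence (ex 485/em 535 nm) was read every minute for 30 min. Initial rates were normalized to no-compound control and fitted with a variable-slope model; runs ≥2, SEM.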
# [6] = IC50 ± SEM, USP28, catalytic domain of the human protein, kinetic Ub-Rho assay, mean ± SEM (n)
# Chain of USP7 catalytic domain (Q93009 208-560): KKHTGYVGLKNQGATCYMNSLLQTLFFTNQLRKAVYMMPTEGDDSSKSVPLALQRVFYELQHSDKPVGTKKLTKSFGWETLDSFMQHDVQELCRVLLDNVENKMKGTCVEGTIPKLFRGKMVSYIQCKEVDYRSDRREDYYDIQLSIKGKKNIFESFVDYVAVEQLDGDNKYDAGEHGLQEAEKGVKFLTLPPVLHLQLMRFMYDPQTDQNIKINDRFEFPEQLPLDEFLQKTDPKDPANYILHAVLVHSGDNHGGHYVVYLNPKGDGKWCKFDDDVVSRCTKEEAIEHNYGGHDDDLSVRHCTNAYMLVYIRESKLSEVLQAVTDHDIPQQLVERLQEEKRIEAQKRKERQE
# Chain of USP10 catalytic domain (Q14694 376-798): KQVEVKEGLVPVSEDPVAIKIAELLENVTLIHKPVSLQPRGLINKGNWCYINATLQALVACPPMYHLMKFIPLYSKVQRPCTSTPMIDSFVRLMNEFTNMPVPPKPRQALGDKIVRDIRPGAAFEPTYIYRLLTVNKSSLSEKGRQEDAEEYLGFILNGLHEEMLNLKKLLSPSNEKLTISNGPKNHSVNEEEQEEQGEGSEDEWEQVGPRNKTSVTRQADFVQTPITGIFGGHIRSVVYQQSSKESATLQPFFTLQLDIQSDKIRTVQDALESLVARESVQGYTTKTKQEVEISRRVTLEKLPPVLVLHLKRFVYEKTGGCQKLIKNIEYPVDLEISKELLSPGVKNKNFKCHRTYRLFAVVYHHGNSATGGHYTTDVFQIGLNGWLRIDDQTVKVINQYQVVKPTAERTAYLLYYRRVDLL
compound,measurement,setting,value
"Cc1nn(-c2ccccc2)c2c1C1(C(=O)Nc3ccccc31)N1C(=N2)Sc2ccccc21 (centres unmarked) [AV-9606–27, 3-methyl-1-phenyl-1H-spiro[benzo[4,5]thiazolo[3,2-a]pyrazolo[3,4-d]pyrimidine-4,3’-indolin]-2’-one]",IC50,"USP7 catalytic domain; read-out: IC50 ± SEM, USP7, kinetic Ub-Rho assay, 12-point dose-response, mean ± SEM (n)",4.68 ± 1.05 µM
"CC(C)c1[nH]nc2c1C1(C(=O)Nc3ccccc31)C(C#N)=C(N)O2 (centres unmarked) [AV-9606–41, 6’-amino-3’-isopropyl-2-oxo-2’H-spiro[indoline-3,4’-pyrano[2,3-c]pyrazole]-5’-carbonitrile]",IC50,USP7 catalytic domain,3.83 ± 1.6 µM
same,inhibition of full-length USP7,full-length USP7,no inhibition of full-length protein; also recorded: no activity against a full-length protein
same,activity against USP8 in expansion set screen,USP8 [1],inactive against USP8
same,activity against USP7 in expansion set screen,USP7,active against USP7
"O=C1c2ccccc2NC2(C(=O)Nc3ccc(Br)cc32)N1c1ccccc1 (centres unmarked) [AV-9606–99, 5-bromo-3’-phenyl-1’H-spiro[indoline-3,2’-quinazoline]-2,4’(3’H)-dione]",IC50,USP28 catalytic domain; [6],4330 ± 1080 nM
"Cc1ccc(S(=O)(=O)N(C)C)cc1NC(=O)Cc1ccc(Cl)c(Cl)c1 [AV-9606–129, 2-(3,4-dichlorophenyl)-N-(5-(N,N-dimethylsulfamoyl)-2-methylphenyl)acetamide]",IC50,USP28 catalytic domain; [6],402 ± 197 nM
"O=c1ccc(-c2noc(Cc3ccc(Cl)c(Cl)c3)n2)c[nH]1 [AV-9606–180, 5-(5-(3,4-dichlorobenzyl)-1,2,4-oxadiazol-3-yl)pyridin-2(1H)-one]",blockage of probe labeling of USP28,USP28 in HEK293T lysates,strong inhibition of USP28
same,IC50,"USP28 catalytic domain; IC50, USP28",≤ 100 nM
same,potency relative to AZ1,USP28 catalytic domain,approximately 10 fold
same,blockage of USP28 labeling by covalent probe (western blot),[2],good dose-dependent inhibition and prevention of probe labeling
"CC(C)NS(=O)(=O)c1cccc2c(NC(=O)[C@H](Cc3ccccc3)NC(=O)c3ccccc3)cccc12 [AV-11324–5, (S)-N-(1-((5-(N-isopropylsulfamoyl)naphthalen-1-yl)amino)-1-oxo-3-phenylpropan-2-yl)benzamide]",IC50,USP30 catalytic domain,275 ± 70 nM
"O=c1ccc(-c2noc(Cc3cccc(Cl)c3)n2)c[nH]1 [AV-11324–75, 5-(5-(3-chlorobenzyl)-1,2,4-oxadiazol-3-yl)pyridin-2(1H)-one]",IC50,USP28 catalytic domain; [6],176 ± 73 nM
same,blockage of USP28 labeling by covalent probe (western blot),[2],good dose-dependent inhibition and prevention of probe labeling
OCCNCc1cc(Br)ccc1OCc1ccc(F)c(C(F)(F)F)c1 [AZ1],blockage of probe labeling of USP28,USP28 in HEK293T lysates,little impact on USP28
same,blockage of probe labeling of USP25,[3],strongly blocked labeling of USP25
same,activity toward other DUBs detected,[4],did not exhibit activity toward any other DUBs
COc1ccc(C(=O)COC(=O)c2ccccc2NS(=O)(=O)c2ccc(O)c([N+](=O)[O-])c2)cc1 [Compound Z56965384],increase in IC50 value with Ubiquitin-AMC versus Ub-Rho,USP8 [5],3–10 fold
same,inhibition of off-target DUB USP8,USP8 catalytic domain,confirmed inhibition
same,increase in IC50 value with Ubiquitin-AMC versus Ub-Rho,USP10,3–10 fold
same,IC50,USP10 catalytic domain,26.6 ± 4.69 µM
"CCCc1nc2sc3c(NCCc4ccc(OC)c(OC)c4)ncnc3c2c2c1CCC2 [bin-01–07-07, N-(3,4-dimethoxyphenethyl)-4-propyl-2,3-dihydro-1H-cyclopenta[4’,5’]pyrido[3’,2’:4,5]thieno[3,2-d]pyrimidin-7-amine]",blockage of probe labeling of USP28,USP28 in HEK293T lysates,strong inhibition of USP28
same,IC50,"USP28 catalytic domain; IC50, USP28",≤ 100 nM
same,IC50,USP28 catalytic domain; [6],46 ± 17 nM
same,potency relative to AZ1,USP28 catalytic domain,approximately 10 fold
same,blockage of USP28 labeling by covalent probe (western blot),[2],good dose-dependent inhibition and prevention of probe labeling
